Most compounds without a hit are left out; they make up all but 4.3% or so of the library.
STAT1 activator: increases IFN-gamma driven STAT1 reporter signal | NIH 3T3 STAT1-luciferase reporter, luminescence; 100% = IFN-gamma alone, no compound | activation (% of control), % at 5.5 µM | 200,000 compounds, 2.6% hits;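 active = activation above the screen-wide mean activation plus 3 SD, cut at about 130% in these data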;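 note: raw ratio to IFN-gamma control signal so 100% means no change and 0% no light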
FLuc stim CS: firefly luciferase counter-screen for stimulation assays. 200,000 tested, under 10 active. ATPlite luciferase biochemical, luminescence, 10 min; 0 = ATP-free wells, 1 = DMSO control. activation factor at 10 µM;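 active = luciferase activation factor, scaled between plate controls, of at least 2 with compound at 10 µM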
Target sequence (P08659 whole entry, looked up): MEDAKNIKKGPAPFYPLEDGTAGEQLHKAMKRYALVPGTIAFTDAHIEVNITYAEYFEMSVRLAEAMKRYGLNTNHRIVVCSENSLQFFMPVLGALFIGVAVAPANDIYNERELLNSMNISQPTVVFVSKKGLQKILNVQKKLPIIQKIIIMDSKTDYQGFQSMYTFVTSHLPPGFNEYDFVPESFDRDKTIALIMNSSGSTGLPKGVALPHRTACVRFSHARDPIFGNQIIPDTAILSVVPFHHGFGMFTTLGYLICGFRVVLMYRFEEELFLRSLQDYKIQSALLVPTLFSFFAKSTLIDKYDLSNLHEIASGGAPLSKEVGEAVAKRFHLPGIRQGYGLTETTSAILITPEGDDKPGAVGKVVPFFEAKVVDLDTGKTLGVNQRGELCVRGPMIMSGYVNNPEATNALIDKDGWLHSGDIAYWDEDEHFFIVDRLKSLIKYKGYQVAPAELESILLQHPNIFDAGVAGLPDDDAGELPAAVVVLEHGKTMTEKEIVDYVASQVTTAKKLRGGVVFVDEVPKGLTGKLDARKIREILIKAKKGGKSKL
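Assay system: Luciferase/luciferin detection reagent, cell-free biochemical luciferase assay / Read-out: luciferase activation / Benchmarks: No-ATP low control, compound-free enzyme-plus-ATP high control / Medium: PBS buffer for ATP / Detection: luminescence measurement of luciferase light output / Schedule: 10 min at ambient temperature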
APP 5'UTR act: APP 5'UTR luciferase reporter activation. SH-SY5Y APP 5'UTR luciferase reporter, luminescence; zero percent = DMSO vehicle wells. activation, % at 2 µM. 190,000 compounds, 1% hits;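 active = activation above a set limit, based on mean plus 3 SD of controls, cut at about 140% in these data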
NF-kB expr up: compounds increasing NF-kB expression in human neuronal cells; fold change at 12.5 µM; NF-kB reporter expression; stronger effect = higher value; 190,000 compounds, 1.6% hits; in the data active = fold change above about 3.3
sdo1 growth: sdo1-depleted yeast growth rescue | 140,000 compounds, 0.21% hits | z-score at 10 µM | S. cerevisiae sdo1-depleted JHY4D growth rescue, OD600 30 h; stronger effect = higher value; pdr5 snq2 efflux-pump mutant strain;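 active = z-score above 3 at both the 24 hr and the 30 hr optical density reads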;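 note: z-score against mean and SD of all compound wells on the same plate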
FLuc inh counter: inhibits firefly luciferase, flagging false hits in luciferase inhibition screens | ATPLite firefly luciferase biochemical luminescence, 10 min | inhibition, % at 10 µM | 200,000 compounds, 1.5% hits;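 active = inhibition above about 50% when tested at 10 µM, limit read from the data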
Numbers without * were called inactive; . = not tested or not shown.

SMILES	STAT1 activator	FLuc stim CS	APP 5'UTR act	NF-kB expr up	sdo1 growth	FLuc inh counter
CCc1nc(SCC(=O)c2c[nH]c3ccccc23)n[nH]1	104.2	1.1	9.8	1.23	.	-6.1
O=C(NCCC1=CCCCC1)C1CCN(C(=O)c2ccc(Br)cc2)CC1	91.8	1	-0.9	1.2	-0.23	2.1
COc1cc(-n2nnnc2SC)c(OC)cc1Cl	97.5	1.1	-5.8	3.58*	.	-9.3
COc1ccc(OC)c(Nc2ncnc3c2cnn3-c2ccccc2)c1	107.2	1	14.3	1.68	-0.71	-3.0
CCN(CC)c1ccc(NS(=O)(=O)c2ccc(OC)cc2)cc1	92.4	1.1	5.2	0.91	.	-6.0
Cc1ccc(S(=O)(=O)N2CCN(C(=O)CSc3ncc(C(F)(F)F)cc3Cl)CC2)cc1	92.5	0.4	2.0	0.95	-0.61	58.5*
Cc1nn2c(-c3ccccc3)ccnc2c1-c1ccccc1	123.0	0.7	45.9	2.06	-1.38	28.7
Cc1nc2cc(NC(=O)c3ccc(N4C(=O)CCC4=O)cc3)ccc2s1	85.2	0.9	-5.4	1.17	.	7.7
O=C(Nc1ccccn1)c1ccc2c(c1)OCO2	125.2	0.5	98.7	2.69	.	46.9
COc1ccc(-c2cnnc(N/N=C/c3ccc(O)c(OC)c3)n2)cc1	117.7	0.2	-30.2	1.14	-0.12	81.2*
COc1ccc(-c2cnc3c(c2)CCC3(C#N)C#N)cc1	112.4	1	-62.5	2.23	-0.26	-3.6
c1ccc2oc(SCc3cn4ccsc4n3)nc2c1	138.4*	0.8	127.4	3.01	0.35	17.5
O=C(Nc1ccc2c(c1)OCO2)C1CCCN(c2nc3ccccc3s2)C1 (configuration not stated)	128.6*	1	9.4	1.22	-1.12	2.4
Cc1ccc(/C=C/C2=NN(C)C(=O)CC2)cc1	123.1	0.2	152.6*	4.5*	.	77.8*
Cc1ccsc1C(=O)NNC(=O)C1CC=CCC1C(=O)O (configuration not stated)	143.5*	1.1	58.3	1.51	1.87	-9.1
Cc1ccc(CNc2ncnc3c2cnn3-c2ccccc2)cc1	107.4	1	1.5	1.23	-0.57	0.0
Cc1ccc2c(c1)C(c1ccncc1)=NNC(c1ccccc1)=N2	127.1	0.8	17.9	2.23	.	22.8
CCO/C(C)=C1\C(=O)Nc2ccccc21	81.4	1.1	-12.0	1.02	0.69	-6.6
Cc1ccc(NC2Nc3cc(C)nn3S2)c(C)c1 (configuration not stated)	142.3*	0.8	62.0	2.68	.	20.0
Cc1cc2nc(N3C(=O)CNC3=S)sc2cc1C	104.5	0.2	90.9	3.16	.	82.5*
Cc1cc(C(=O)COC(=O)c2ccc[nH]c2=O)c(C)n1C1CC1	119.7	0.4	3.9	0.86	-0.63	64.0*
Cc1ccc(C(=O)Nc2nc3ccccc3n2CCN2CCCC2)cc1	140.9*	0.7	129.7	3.05	2.29	33.4
C=CCOc1c(Cl)cc(C2NC(=O)NC(C)=C2C(=O)OC)cc1Cl (configuration not stated)	105.0	1.1	7.1	0.85	0.11	-8.2
COCC(=O)Nc1nc2ccc(C)cc2s1	128.0	0.5	94.8	3.74*	-0.59	47.2
O=C(COc1ccccc1CNCc1ccccc1)Nc1ccccc1	101.8	1	.	1.03	-0.09	-4.5
SMILES	STAT1 activator	FLuc stim CS	APP 5'UTR act	NF-kB expr up	sdo1 growth	FLuc inh counter
Cc1cc(/C=C2\SC(N)=NC2=O)c(C)n1-c1ccccc1	128.4	0.2	.	1.38	0.19	82.7*
Cc1ccc2nc(SCC(=O)Nc3ccc(C(N)=O)cc3)[nH]c2c1	96.8	1	5.4	0.97	.	2.1
C/C(=N\NC(=O)c1ccn[nH]1)c1cn(C)nc1C	129.1*	0.5	55.1	1.84	-0.34	54.1*
COc1nc(-c2ccccc2)nnc1-c1ccccc1	155.6*	0.6	179.9*	6.17*	.	35.2
O=C(NCCOc1ccccc1Cl)c1cc(F)c(F)cc1Cl	130.3*	1	123.6	3.76*	0.05	-1.5
c1ccc2c(NCCCN3CCOCC3)c3ccccc3nc2c1	180.3*	1.1	-62.9	3.12	.	-6.0
O=C(COC(=O)[C@H](Cc1ccccc1)NS(=O)(=O)c1ccccc1F)NC1CCCCC1	99.5	1	.	1.08	0.24	-1.1
Fc1ccc2c(Cl)c(-c3nnc(-c4cccs4)o3)sc2c1	118.3	0.7	146.3*	2.32	-1.28	34.4
O=C(N/N=C/c1cccs1)c1c[nH]c2ccccc12	128.6*	0.6	43.8	2.3	1.87	37.3
CCNC(=S)N/N=C/c1sc(N2CCCCC2)nc1-c1cccs1	118.6	0.4	15.7	1.12	0.65	61.9*
CCN(CC)C(=O)C(=O)c1cccn1-c1cccc(-n2cccc2C(=O)C(=O)N(CC)CC)c1C#N	95.3	1	-11.2	0.95	0.16	-4.6
Cc1ccc2nc(-c3ccc4c(c3)OCCO4)cc(C(=O)O)c2c1	99.5	0.3	21.6	1.39	1.21	74.2*
N/C(=N\OC(=O)Cc1ccccc1)c1ccc(Br)cc1	106.3	1	-1.6	1.79	-1.58	1.1
CCOC(=O)c1nn(-c2ccc(C)cc2)cc1C(=O)c1ccccc1	143.8*	0.4	145.4*	6.61*	-0.31	64.4*
CC(Sc1ccccc1)C(=O)NN=C1CCCCCCC1 (configuration not stated)	97.4	1	24.2	1.17	.	-4.3
CCOc1ccc(NC(=O)c2ccccc2OCC(=O)c2ccccc2)cc1	106.2	0.4	7.2	0.45	-1.43	60.9*
CCOC(=S)SCc1cn2cccc(C)c2n1	94.9	1	12.5	3.81*	.	0.9
Cc1ccc(-n2ncc3c(NCc4ccc5c(c4)OCO5)ncnc32)c(C)c1	96.7	1.1	-0.2	0.85	14.1*	-11.8
CCn1c(C)nc2cc(-c3nc4n(n3)Cc3ccccc3-4)ccc21	10.3	0	-84.7	0.19	1.46	98.2*
O=C(/C=C/c1cccs1)Nc1cccnc1	126.7	0.4	62.1	1.89	2.94	61.7*
Clc1ncccc1-c1nnn(-c2ccccc2)n1	133.5*	0.3	131.9	6.53*	.	70.5*
c1ccc(CSCc2cn3ccsc3n2)cc1	131.6*	1	63.5	8.88*	-1.12	0.6
O=C(COC(=O)CCC(=O)c1ccc(Cl)cc1)NC1CC1	95.3	1.1	-1.1	1.3	.	-6.7
O=C(/C=C/c1ccncc1)c1ccc(NC(=O)c2ccccc2F)cc1	93.8	1.1	-20.6	0.72	-0.38	-6.1
O=C(Nc1ccccc1Br)C1CCN(C(=O)Cc2ccccc2)CC1	100.2	1	-8.2	1.05	1.89	-3.5
COc1ccc(-c2cn3ccccc3n2)cc1[N+](=O)[O-]	144.3*	0.2	103.8	1	1.1	79.1*

Assay outcomes from PubChem BioAssay.
